The source of these data is ChEMBL document CHEMBL1134719, “Design, synthesis and stability of N-acyloxymethyl- and N-aminocarbonyloxymethyl-2-azetidinones as human leukocyte elastase inhibitors” (Bioorg Med Chem Lett, 2001).

The source made the active and inactive calls. The calls are words filed in the database; no cut-off is given here. Where only a bound is given, the exact number is not on record here.

The target of data set [1] is T1, Neutrophil elastase (Homo sapiens) (UniProt P08246).
T1 sequence (whole entry): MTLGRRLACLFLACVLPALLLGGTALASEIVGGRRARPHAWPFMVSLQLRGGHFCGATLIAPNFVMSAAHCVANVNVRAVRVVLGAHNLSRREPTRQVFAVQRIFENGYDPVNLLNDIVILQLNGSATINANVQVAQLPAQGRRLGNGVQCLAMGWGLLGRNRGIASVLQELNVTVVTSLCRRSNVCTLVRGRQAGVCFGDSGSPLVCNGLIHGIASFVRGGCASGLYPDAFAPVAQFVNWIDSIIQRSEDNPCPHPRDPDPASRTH
Kind of data set: (§1) Second-order rate constant for the inhibition of human leukocyte elastase. Put shortly: (§2)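 Pre-incubation (Kitz–Wilson) kinetics at 25 °C. Enzyme and inhibitor were incubated, and aliquots were withdrawn at several time intervals into a cuvette holding substrate in HEPES buffer. After 30 s, the absorbance change was followed for 60 s.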

For data set [2], the target named is T2, Chymotrypsin-like elastase family member 2A (Sus scrofa) (UniProt P08419).
T2 sequence (whole entry): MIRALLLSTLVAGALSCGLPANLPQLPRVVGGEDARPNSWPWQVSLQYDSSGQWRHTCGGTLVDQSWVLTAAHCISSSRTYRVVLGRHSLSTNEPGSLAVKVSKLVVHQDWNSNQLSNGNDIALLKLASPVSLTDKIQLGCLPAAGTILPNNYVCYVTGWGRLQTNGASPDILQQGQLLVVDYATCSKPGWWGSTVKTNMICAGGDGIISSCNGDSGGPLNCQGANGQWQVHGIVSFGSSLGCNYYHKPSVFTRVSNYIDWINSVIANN
The data set is described as follows: Second-order rate constant for the inhibition of PPE (pancreatic porcine elastase); NI=no inhibition. In outline: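 Porcine pancreatic elastase was assayed at 25 °C with an inhibitor-to-enzyme ratio [I]/[E] of 200, giving the second-order constant k_obs/[I].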

Data set [3] has as its target T1, Neutrophil elastase (Homo sapiens). Kind of data set: Second-order rate constant for the inhibition of human leukocyte elastase;NI=no inhibition. In outline:
as §2

A short description of data set [4]: Half-life in pH 7.4 phosphate buffer at 37 degree C. The format is ADME.
The target of data set [5] is T3, Neutrophil elastase (Homo sapiens, UniProt P08246).
T3 sequence (P08246 whole entry): T1 sequence (whole entry)
Described as §1. Put shortly: as §2

For data set [6], the target named is T1, Neutrophil elastase (Homo sapiens). Kind of data set: Second-order rate constant for the inhibition of HLE (human leukocyte elastase). Put shortly:
as §2

As to `CCC1(CC)C(=O)N(COC(=O)Nc2ccccc2)C1S(=O)(=O)c1ccccc1` (centres undefined), the second-order inhibition rate constant in data set [1] was 41.9 M⁻¹ s⁻¹. In addition, the “k obs / 1” value in data set [2] was “inactive”.

Turning to `CCC1(CC)C(=O)N(COC(=O)c2ccccc2)C1Sc1ccccc1` (centres undefined), the second-order inhibition rate constant in data set [1] was 2.2 M⁻¹ s⁻¹.

Turning to `CCC1(CC)C(=O)N(CO)C1S(=O)(=O)c1ccccc1` (centres undefined), the “k obs / 1” value in data set [3] is “inactive”.

The compound `CO[C@H]1C(=O)N2C(C(=O)O)=C(CF)CS(=O)(=O)C12` (some centres undefined) showed a half-life in data set [4] of 0.792 days. The IC50 in data set [5] came to 110 µM.

The compound `O=C(OCN1C(=O)CC1Sc1nc2ccccc2o1)c1ccccc1` (centres undefined) showed a second-order inhibition rate constant in data set [1] of 43.2 M⁻¹ s⁻¹. The “k obs / 1” value in data set [2] is “inactive”.

As to `O=C(OCN1C(=O)CC1Sc1ccccc1)c1ccccc1` (centres undefined), in data set [3], the “k obs / 1” value was “inactive”.

On to `CCC1(CC)C(=O)N(COC(=O)NS(=O)(=O)c2ccc(C)cc2)C1S(=O)(=O)c1ccccc1` (centres undefined), for which the second-order inhibition rate constant in data set [1] turned out to be 32.3 M⁻¹ s⁻¹.

With `CCC1(CC)C(=O)N(COC(=O)Nc2ccc(C)cc2)C1S(=O)(=O)c1ccccc1` (centres undefined), the second-order inhibition rate constant in data set [1] amounted to 60.9 M⁻¹ s⁻¹. Also, the “k obs / 1” value in data set [2] was “inactive”.

On to `CCC1(CC)C(=O)N(COC(=O)c2ccccc2)C1S(=O)(=O)c1ccccc1` (centres undefined), for which, in data set [4], the half-life was 125 days. In addition, the second-order inhibition rate constant in data set [1] was 67.5 M⁻¹ s⁻¹. For the same compound, the “k obs / 1” value in data set [2] was “inactive”.

Take `O=C(OCN1CCC1=O)c1ccccc1`: the half-life in data set [4] is 0.0542 days. The k obs / 1 in data set [6] was 35.5 M⁻¹ s⁻¹. In addition, in data set [2], the “k obs / 1” value was “inactive”.

As for `CCC1(CC)C(=O)N(COC(=O)Nc2ccc(OC)cc2)C1S(=O)(=O)c1ccccc1` (centres undefined), the half-life in data set [4] was > 208 days. This compound also had a second-order inhibition rate constant in data set [1] of 100 M⁻¹ s⁻¹. Besides, the “k obs / 1” value in data set [2] was “inactive”.

On to `O=C1CCN1CO`, for which the “k obs / 1” value in data set [3] was “inactive”.

Compound `CCC1(CC)C(=O)N(COC(=O)c2ccccc2)C1Sc1nc2ccccc2o1` (centres undefined) showed a half-life in data set [4] of 13.2 days. The compound further showed a second-order inhibition rate constant in data set [1] of 52.8 M⁻¹ s⁻¹. Moreover, the “k obs / 1” value in data set [2] was “inactive”.

Compound `O=C(OCN1C(=O)CC1S(=O)(=O)c1ccccc1)c1ccccc1` (centres undefined) had a half-life in data set [4] of 40.8 days. Moreover, the second-order inhibition rate constant in data set [1] is 18.7 M⁻¹ s⁻¹. In addition, in data set [2], the “k obs / 1” value was “inactive”.

Consider `CO[C@H]1C(=O)N2C(C(=O)O)=C(COC(C)=O)CS(=O)(=O)C12` (some centres undefined), for which the second-order inhibition rate constant in data set [1] amounted to 19000 M⁻¹ s⁻¹.
